Reference: ChEMBL document CHEMBL2046280, “Discovery of the novel potent and selective FLT3 inhibitor 1-{5-[7-(3- morpholinopropoxy)quinazolin-4-ylthio]-[1,3,4]thiadiazol-2-yl}-3-p-tolylurea and its anti-acute myeloid leukemia (AML) activities in vitro and in vivo” (J Med Chem, 2012)

Experiments:
MV4-11 [1] = experiment: Cytotoxicity against FLT3-dependent human MV4-11 cells after 72 hrs by MTT assay; assay type: functional, cell-based; conditions: MV4-11, 72 h
In short: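 Leukemia cells at 1−4 × 10⁴ per well were exposed to increasing inhibitor concentrations for 72 h at 37 °C. MTT was then added for 2−4 h, and cells were lysed with 20% acidified SDS. OD read at 570 nm. Viability relative to 0.1% DMSO controls; triplicate. MV4-11 grown in IMDM, others in RPMI 1640 or DMEM with 10% FBS.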

HCT-116 = experiment: Cytotoxicity against FLT3-independent human HCT116 cells after 72 hrs by MTT assay; assay type: functional, cell-based; conditions: HCT-116, 72 h
In short: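 Adherent lines at 2−5 × 10³ cells/well were allowed to settle 24 h, then the medium was replaced with serial inhibitor dilutions for 72 h. MTT was added for 2−4 h, followed by dissolution in 100% DMSO. OD read at 570 nm. Viability relative to 0.1% DMSO controls; triplicate. Grown in RPMI 1640 or DMEM with 10% FBS, 5% CO₂, 37 °C.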

MV4-11 [2] = experiment: Antitumor activity against human MV4-11 cells xenografted in NOD-SCID mouse assessed as tumor growth inhibition at 50 mg/kg, ip once daily for 21 days measured every 3 days; assay type: functional; conditions: MV4-11, ip, route intraperitoneal, read-out: GI
[3] = target: T1, Receptor-type tyrosine-protein kinase FLT3 (Homo sapiens, UniProt P36888); experiment: Inhibition of human FLT3
T1 sequence (P36888 whole entry): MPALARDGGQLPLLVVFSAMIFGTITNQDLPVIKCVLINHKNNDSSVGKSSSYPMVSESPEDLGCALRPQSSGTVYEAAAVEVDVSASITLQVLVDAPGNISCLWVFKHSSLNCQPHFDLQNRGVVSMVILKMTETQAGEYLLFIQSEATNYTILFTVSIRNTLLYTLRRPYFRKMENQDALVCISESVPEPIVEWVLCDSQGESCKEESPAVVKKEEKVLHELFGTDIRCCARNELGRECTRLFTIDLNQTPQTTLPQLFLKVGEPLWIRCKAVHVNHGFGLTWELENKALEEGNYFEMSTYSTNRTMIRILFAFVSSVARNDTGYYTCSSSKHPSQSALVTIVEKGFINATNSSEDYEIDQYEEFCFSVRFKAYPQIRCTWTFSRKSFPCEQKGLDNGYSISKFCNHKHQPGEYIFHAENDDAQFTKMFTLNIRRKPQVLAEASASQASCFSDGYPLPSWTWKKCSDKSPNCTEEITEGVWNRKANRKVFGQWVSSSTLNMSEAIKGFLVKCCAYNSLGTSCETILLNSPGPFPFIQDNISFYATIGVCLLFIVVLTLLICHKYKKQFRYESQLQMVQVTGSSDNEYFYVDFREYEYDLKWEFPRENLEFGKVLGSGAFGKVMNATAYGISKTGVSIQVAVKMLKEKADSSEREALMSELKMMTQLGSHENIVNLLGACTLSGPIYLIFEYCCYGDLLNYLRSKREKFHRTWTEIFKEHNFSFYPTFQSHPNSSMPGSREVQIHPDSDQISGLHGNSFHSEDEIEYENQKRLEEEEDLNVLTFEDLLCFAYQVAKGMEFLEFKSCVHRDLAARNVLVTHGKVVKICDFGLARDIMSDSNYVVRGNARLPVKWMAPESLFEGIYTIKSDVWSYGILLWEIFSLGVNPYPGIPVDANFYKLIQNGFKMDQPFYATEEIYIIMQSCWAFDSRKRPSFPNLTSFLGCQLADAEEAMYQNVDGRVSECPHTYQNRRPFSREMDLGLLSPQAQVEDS
In short: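 Human FLT3 kinase assayed across a dose−response series at 200 μM ATP.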

[4] = Cmax in Sprague-Dawley rat at 40 mg/kg, ip; assay type: ADME, organism-based; set-up: dose 40 mg/kg, route intraperitoneal; conditions: in vivo
In short: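 Male Sprague−Dawley rats (200−250 g), n = 3, fasted overnight, with a femoral-vein catheter for blood sampling. Single 40 mg/kg ip dose; plasma drug levels measured by LC-MS/MS.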

Compound | IC50 (MV4-11 [1]) [nM] | IC50 (HCT-116) [nM] | inhibition in vivo at 50 mg/kg (MV4-11 [2]) [%] | IC50 [3] [nM] | Cmax [4] [ng/mL]
COCCOc1cc2ncnc(Sc3nnc(NC(=O)Nc4ccc(C(F)(F)F)cc4)s3)c2cc1OCCOC | 300 | > 10000 | – | – | –
COCCOc1cc2ncnc(Sc3nc(C)c(CC(=O)Nc4nc5ccc(OC)cc5s4)s3)c2cc1OCCOC | 1900 | > 10000 | – | – | –
COCCOc1cc2ncnc(Sc3nncs3)c2cc1OCCOC | 1350 | > 10000 | – | – | –
COCCOc1cc2ncnc(Sc3nc(C)c(CC(=O)Nc4cc(C)cc(C)c4)s3)c2cc1OCCOC | 625 | > 10000 | – | – | –
O=C(Nc1cccc(Cl)c1)Nc1nnc(Sc2ncnc3cc(OCCCN4CCOCC4)ccc23)s1 | 12 | > 10000 | – | – | –
COCCOc1cc2ncnc(Sc3nc(CC(=O)Nc4cccc(Cl)c4)cs3)c2cc1OCCOC | 3200 | > 10000 | – | – | –
COc1cc2ncnc(Sc3nc(C)c(CC(=O)Nc4cccc(C(F)(F)F)c4)s3)c2cc1OC | 20 | > 10000 | – | – | –
COCCOc1cc2ncnc(Sc3nnc(NC(=O)Nc4cccc(Cl)c4)s3)c2cc1OCCOC | 20 | > 10000 | – | – | –
COc1cc2ncnc(Sc3nccs3)c2cc1OCCN1CCCCC1 | 1610 | > 10000 | – | – | –
COc1cc2ncnc(Sc3nc(C)c(CC(=O)Nc4cc(Cl)cc(Cl)c4)s3)c2cc1OC | 1400 | > 10000 | – | – | –
C#Cc1cccc(NC(=O)Nc2nnc(Sc3ncnc4cc(OCCOC)c(OCCOC)cc34)s2)c1 | 5 | > 10000 | < 50 | – | –
COc1cc2ncnc(Sc3nc(C)c(CC(=O)Nc4ccc(NC(C)=O)cc4)s3)c2cc1OC | > 5000 | > 10000 | – | – | –
C#Cc1cccc(NC(=O)Nc2nnc(Sc3ncnc4cc(OCCCN5CCOCC5)ccc34)s2)c1 | 0.3 | > 10000 | < 50 | 6 | 2740
COc1cc2c(Sc3nccs3)ncnc2cc1OCCN1CCCCC1 | 1500 | > 10000 | – | – | –
C=CC(=O)Nc1nnc(Sc2ncnc3cc(OCCOC)c(OCCOC)cc23)s1 | > 10000 | > 10000 | – | – | –
COc1cc2ncnc(Sc3nccs3)c2cc1OCCN1CCOCC1 | 2950 | > 10000 | – | – | –
COc1cc2ncnc(Sc3nccs3)c2cc1OCCN1CCCC1 | 1240 | > 10000 | – | – | –
COCCOc1cc2ncnc(Sc3nc(C)c(CC(=O)Nc4cccc(Cl)c4)s3)c2cc1OCCOC | 210 | > 10000 | – | – | –
COc1cc2c(Sc3nccs3)ncnc2cc1OCCN1CCOCC1 | 3000 | > 10000 | – | – | –
COCCOc1cc2ncnc(Sc3nc(CC(=O)Nc4cccc(C(F)(F)F)c4)cs3)c2cc1OCCOC | 830 | > 10000 | – | – | –
COc1cc2c(Sc3nccs3)ncnc2cc1OCCN1CCCC1 | 1600 | > 10000 | – | – | –
COc1cc2ncnc(Sc3nccs3)c2cc1OCCCN1CCOCC1 | 1020 | > 10000 | – | – | –

Compound | IC50 (MV4-11 [1]) [nM] | IC50 (HCT-116) [nM] | inhibition in vivo at 50 mg/kg (MV4-11 [2]) [%] | IC50 [3] [nM] | Cmax [4] [ng/mL]
COCCOc1cc2ncnc(Sc3nnc(NC(=O)Nc4cccc(Br)c4)s3)c2cc1OCCOC | 22 | > 10000 | – | – | –
COCCOc1cc2ncnc(Sc3nc(CC(=O)Nc4cc(C)cc(C)c4)cs3)c2cc1OCCOC | 9040 | > 10000 | – | – | –
COc1cc2ncnc(Sc3nccs3)c2cc1OCCCN(C)C | 1130 | > 10000 | – | – | –
COCCOc1cc2ncnc(Sc3nc(C)c(CC(=O)Nc4cccc(C(F)(F)F)c4)s3)c2cc1OCCOC | 25 | > 10000 | – | – | –
COc1cc2c(N3CCN(C(=O)Nc4ccc(OC(C)C)cc4)CC3)ncnc2cc1OCCCN1CCCCC1 [TANDUTINIB] | 55 | – | – | – | –
COCCOc1cc2ncnc(Sc3nnc(NC(=O)Nc4ccc(C)cc4)s3)c2cc1OCCOC | 22 | > 10000 | – | – | –
COc1cc2ncnc(Sc3nc(C)c(CC(=O)NCc4ccc(Cl)cc4)s3)c2cc1OC | > 10000 | > 10000 | – | – | –
COc1cc2ncnc(Sc3nc(C)cs3)c2cc1OC | 3680 | > 10000 | – | – | –
C=CC(=O)Nc1nnc(Sc2ncnc3cc(OCCCN4CCOCC4)ccc23)s1 | 6000 | > 10000 | – | – | –
COc1cc2ncnc(Sc3nncs3)c2cc1OC | 1200 | > 10000 | – | 9 | –
COc1cc2ncnc(Sc3nccs3)c2cc1OC | 1140 | > 10000 | – | 7 | –
COCCOc1cc2ncnc(Sc3nnc(NC(=O)Nc4cccc(F)c4)s3)c2cc1OCCOC | 400 | > 10000 | – | – | –
COc1cc2ncnc(Sc3nc(C)c(CC(=O)Nc4cccc(Cl)c4)s3)c2cc1OC | 450 | > 10000 | – | – | –
CCN(CC)CCNC(=O)c1c(C)[nH]c(/C=C2\C(=O)Nc3ccc(F)cc32)c1C [SUNITINIB] | 3 | – | – | – | –
COCCOc1cc2ncnc(Sc3nccs3)c2cc1OCCOC | 1400 | > 10000 | – | – | –
COCCOc1cc2ncnc(Sc3nnc(NC(C)=O)s3)c2cc1OCCOC | > 11000 | > 10000 | – | – | –
COCCOc1cc2ncnc(Sc3nc(C)c(CC(=O)Nc4ccc(C(F)(F)F)cc4)s3)c2cc1OCCOC | 27 | > 10000 | – | – | –
COCCOc1cc2ncnc(Sc3nc(C)c(CC(=O)NC4CC4)s3)c2cc1OCCOC | 2420 | > 10000 | – | – | –
COc1cc2c(Sc3nccs3)ncnc2cc1OCCCN1CCOCC1 | 1150 | > 10000 | – | – | –
COCCOc1cc2ncnc(Sc3nc(CC(=O)Nc4ccc(C(F)(F)F)cc4)cs3)c2cc1OCCOC | 2880 | > 10000 | – | – | –
O=C(Nc1ccccc1)Nc1nnc(Sc2ncnc3cc(OCCCN4CCOCC4)ccc23)s1 | 10 | > 10000 | – | – | –
